Measured values: ChEMBL document CHEMBL3870325 (Bioorg Med Chem, 2017)
One block for each compound: values may come before it.

Columns and labels:
cells [1] = conditions: Homo sapiens, A-431, 48 h
cells [2] = assay type: functional, cell-based; conditions: Homo sapiens, BT-474, 48 h
cells [3] = assay type: functional, cell-based; conditions: Homo sapiens, A549, 48 h
cells [4] = conditions: Homo sapiens, SK-BR-3, 48 h
cells [5] = conditions: Homo sapiens, NCI-H1975, 48 h
Histone deacetylase 1 = Histone deacetylase 1 (Homo sapiens, UniProt Q13547); test: Inhibition of HDAC1 (unknown origin) using acetylated peptide substrate preincubated for 15 mins followed by substrate addition measured after 60 mins by fluorescence analysis
[6] = target: T1, Epidermal growth factor receptor (Homo sapiens, UniProt P00533)
[7] = target: T2, Protein deacetylase HDAC6 (Homo sapiens, UniProt Q9UBN7); test: Inhibition of HDAC6 (unknown origin) using acetylated peptide substrate preincubated for 15 mins followed by substrate addition measured after 60 mins by fluorescence analysis
T2 sequence (Q9UBN7 whole entry): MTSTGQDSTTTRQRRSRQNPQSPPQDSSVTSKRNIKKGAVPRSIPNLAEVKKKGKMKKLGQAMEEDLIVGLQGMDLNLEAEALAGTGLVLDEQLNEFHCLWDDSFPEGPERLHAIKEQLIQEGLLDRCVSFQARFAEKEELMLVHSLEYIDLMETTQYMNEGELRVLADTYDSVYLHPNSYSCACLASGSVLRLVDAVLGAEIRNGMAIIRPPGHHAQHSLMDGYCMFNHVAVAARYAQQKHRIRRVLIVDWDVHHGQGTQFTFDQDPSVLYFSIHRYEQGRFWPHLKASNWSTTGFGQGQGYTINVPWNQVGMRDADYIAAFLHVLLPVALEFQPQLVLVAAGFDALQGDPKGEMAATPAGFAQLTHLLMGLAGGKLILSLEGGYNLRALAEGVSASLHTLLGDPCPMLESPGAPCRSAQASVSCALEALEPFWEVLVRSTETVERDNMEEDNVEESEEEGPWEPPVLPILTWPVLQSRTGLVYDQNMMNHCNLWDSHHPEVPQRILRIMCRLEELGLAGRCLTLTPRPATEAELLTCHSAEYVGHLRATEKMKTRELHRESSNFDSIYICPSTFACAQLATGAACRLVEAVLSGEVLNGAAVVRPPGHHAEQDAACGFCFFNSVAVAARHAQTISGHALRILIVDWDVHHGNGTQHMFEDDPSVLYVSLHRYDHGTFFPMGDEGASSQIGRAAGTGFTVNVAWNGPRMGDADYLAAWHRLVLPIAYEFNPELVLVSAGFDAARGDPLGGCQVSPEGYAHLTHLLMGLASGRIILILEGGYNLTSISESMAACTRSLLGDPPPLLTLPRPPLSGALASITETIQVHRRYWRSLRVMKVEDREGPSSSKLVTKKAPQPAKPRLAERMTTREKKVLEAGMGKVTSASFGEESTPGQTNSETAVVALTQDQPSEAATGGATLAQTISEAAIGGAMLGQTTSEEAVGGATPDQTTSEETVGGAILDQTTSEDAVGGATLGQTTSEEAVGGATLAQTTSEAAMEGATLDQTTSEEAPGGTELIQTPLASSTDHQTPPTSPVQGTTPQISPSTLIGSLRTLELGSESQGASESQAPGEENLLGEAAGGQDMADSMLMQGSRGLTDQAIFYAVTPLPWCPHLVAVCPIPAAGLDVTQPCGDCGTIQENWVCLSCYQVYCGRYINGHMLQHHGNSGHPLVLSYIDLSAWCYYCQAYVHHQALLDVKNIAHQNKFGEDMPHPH

[8] = target: T3, Receptor tyrosine-protein kinase erbB-2 (Homo sapiens, UniProt P04626); test: Inhibition of HER2 (unknown origin) assessed as remaining ATP level measured after 15 mins by luminescence analysis
Outline: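 Kinase run as a contracted HTRF assay. Compounds in 3-fold dilution in 2.5% DMSO/kinase buffer, mixed with kinase and substrate, preincubated 15 min at RT. ATP added to start, reaction 30 min at RT. Stopped with Streptavidin-XL665 plus europium-cryptate TK antibody (1:100). Excitation 320 nm, 665/615 nm emission ratio. IC50 from inhibition curves, results from 2 assays.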

[9] = target: T1, Epidermal growth factor receptor; test: Inhibition of EGFR (unknown origin)
Outline: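 HTRF kinase assay. Compounds were serially diluted 3-fold in 2.5% DMSO/kinase buffer, then mixed with kinase and substrate and preincubated 15 min at RT. The reaction was started with ATP and run 30 min at RT. It was stopped with Streptavidin-XL665 and TK antibody europium cryptate. Read at ex 320 nm, em 665/615 nm ratio. IC50 from inhibition curves; 2 separate assays.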

[10] = target: T3, Receptor tyrosine-protein kinase erbB-2; test: Inhibition of HER2 (unknown origin)
Outline: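 Homogeneous time-resolved fluorescence kinase assay. Compounds were 3-fold serially diluted in 2.5% DMSO/kinase buffer and preincubated with kinase and substrate for 15 min at RT. ATP started the reaction, which ran 30 min at RT and was stopped with Streptavidin-XL665 plus TK antibody europium cryptate. Read at 320 nm excitation, 665/615 nm emission ratio. IC50 from inhibition curves; two separate assays.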

BT-474 [11] = test: Induction of apoptosis in human BT474 cells assessed as necrotic cells at 5 uM measured after 48 hrs by Annexin V-FITC/propidium iodide staining based flow cytometry (reference value: 0.06%); assay type: functional
[12] = target: T1, Epidermal growth factor receptor; conditions: A549, 0.5 uM
[13] = target: T1, Epidermal growth factor receptor; conditions: A549, 0.5 uM; remark: listed apart in the source
BT-474 [14] = test: Induction of apoptosis in human BT474 cells assessed as necrotic cells at 1 uM measured after 48 hrs by Annexin V-FITC/propidium iodide staining based flow cytometry (reference value: 0.06%); assay type: functional
BT-474 [15] = test: Induction of apoptosis in human BT474 cells assessed as necrotic cells at 2.5 uM measured after 48 hrs by Annexin V-FITC/propidium iodide staining based flow cytometry (reference value: 0.06%); assay type: functional
BT-474 [16] = test: Induction of apoptosis in human BT474 cells assessed as viable cells at 5 uM measured after 48 hrs by Annexin V-FITC/propidium iodide staining based flow cytometry (reference value: 96.76%); assay type: functional; conditions: BT-474, 48 h, read-out: Activity
BT-474 [17] = test: Induction of apoptosis in human BT474 cells assessed as viable cells at 1 uM measured after 48 hrs by Annexin V-FITC/propidium iodide staining based flow cytometry (reference value: 96.76%); assay type: functional; conditions: BT-474, 48 h, read-out: Activity
[18] = target: T3, Receptor tyrosine-protein kinase erbB-2; conditions: BT-474, 1 uM
BT-474 [19] = test: Induction of apoptosis in human BT474 cells assessed as early apoptotic cells at 2.5 uM measured after 48 hrs by Annexin V-FITC/propidium iodide staining based flow cytometry (reference value: 2.87%); assay type: functional
BT-474 [20] = test: Induction of apoptosis in human BT474 cells assessed as early apoptotic cells at 5 uM measured after 48 hrs by Annexin V-FITC/propidium iodide staining based flow cytometry (reference value: 2.87%); assay type: functional
[21] = target: T1, Epidermal growth factor receptor; test: Inhibition of EGFR in human A549 cells assessed as suppression of EGFR phosphorylation at Tyr1068 residue measured after 24 hrs by Western blot analysis; assay type: cell-based
Outline: (§1)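 A549 cells treated 24 h across a dose range. Lysate protein (20-40 µg) run on 7.5%-15% SDS-PAGE and blotted to PVDF. Membranes blocked 2 h in TBST with 5% BSA. Primary antibody (p-EGFR Tyr1068, p-EGFR Tyr1173, total EGFR, acetyl-histone H3 Lys27) applied 8-12 h at 4°C. HRP secondary, chemiluminescent detection.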

[22] = target: T1, Epidermal growth factor receptor; test: Inhibition of EGFR in human A549 cells assessed as suppression of EGFR phosphorylation at Tyr1173 residue measured after 24 hrs by Western blot analysis; assay type: cell-based
Outline: as §1

BT-474 [23] = test: Induction of apoptosis in human BT474 cells measured after 48 hrs by Annexin V-FITC/propidium iodide staining based flow cytometry; assay type: functional, cell-based
BT-474 [24] = test: Induction of apoptosis in human BT474 cells assessed as viable cells at 2.5 uM measured after 48 hrs by Annexin V-FITC/propidium iodide staining based flow cytometry (reference value: 96.76%); assay type: functional; conditions: BT-474, 48 h, read-out: Activity
BT-474 [25] = test: Induction of apoptosis in human BT474 cells assessed as early apoptotic cells at 1 uM measured after 48 hrs by Annexin V-FITC/propidium iodide staining based flow cytometry (reference value: 2.87%); assay type: functional
BT-474 [26] = test: Induction of apoptosis in human BT474 cells assessed as late apoptotic cells at 2.5 uM measured after 48 hrs by Annexin V-FITC/propidium iodide staining based flow cytometry (reference value: 0.32%); assay type: functional
BT-474 [27] = test: Induction of apoptosis in human BT474 cells assessed as late apoptotic cells at 1 uM measured after 48 hrs by Annexin V-FITC/propidium iodide staining based flow cytometry (reference value: 0.32%); assay type: functional
BT-474 [28] = test: Induction of apoptosis in human BT474 cells assessed as late apoptotic cells at 5 uM measured after 48 hrs by Annexin V-FITC/propidium iodide staining based flow cytometry (reference value: 0.32%); assay type: functional
A549 = test: Inhibition of HDAC in human A549 cells assessed as activation of H3 hyperacetylation measured after 24 hrs by Western blot analysis; assay type: cell-based
Outline: as §1

[29] = target: T3, Receptor tyrosine-protein kinase erbB-2; conditions: BT-474, 25 uM
[30] = Inhibition of HDAC in human HeLa cell nuclear extract using COLOR DE LYS as substrate by fluorometric analysis; assay type: cell-free

T3 sequence (P04626 whole entry): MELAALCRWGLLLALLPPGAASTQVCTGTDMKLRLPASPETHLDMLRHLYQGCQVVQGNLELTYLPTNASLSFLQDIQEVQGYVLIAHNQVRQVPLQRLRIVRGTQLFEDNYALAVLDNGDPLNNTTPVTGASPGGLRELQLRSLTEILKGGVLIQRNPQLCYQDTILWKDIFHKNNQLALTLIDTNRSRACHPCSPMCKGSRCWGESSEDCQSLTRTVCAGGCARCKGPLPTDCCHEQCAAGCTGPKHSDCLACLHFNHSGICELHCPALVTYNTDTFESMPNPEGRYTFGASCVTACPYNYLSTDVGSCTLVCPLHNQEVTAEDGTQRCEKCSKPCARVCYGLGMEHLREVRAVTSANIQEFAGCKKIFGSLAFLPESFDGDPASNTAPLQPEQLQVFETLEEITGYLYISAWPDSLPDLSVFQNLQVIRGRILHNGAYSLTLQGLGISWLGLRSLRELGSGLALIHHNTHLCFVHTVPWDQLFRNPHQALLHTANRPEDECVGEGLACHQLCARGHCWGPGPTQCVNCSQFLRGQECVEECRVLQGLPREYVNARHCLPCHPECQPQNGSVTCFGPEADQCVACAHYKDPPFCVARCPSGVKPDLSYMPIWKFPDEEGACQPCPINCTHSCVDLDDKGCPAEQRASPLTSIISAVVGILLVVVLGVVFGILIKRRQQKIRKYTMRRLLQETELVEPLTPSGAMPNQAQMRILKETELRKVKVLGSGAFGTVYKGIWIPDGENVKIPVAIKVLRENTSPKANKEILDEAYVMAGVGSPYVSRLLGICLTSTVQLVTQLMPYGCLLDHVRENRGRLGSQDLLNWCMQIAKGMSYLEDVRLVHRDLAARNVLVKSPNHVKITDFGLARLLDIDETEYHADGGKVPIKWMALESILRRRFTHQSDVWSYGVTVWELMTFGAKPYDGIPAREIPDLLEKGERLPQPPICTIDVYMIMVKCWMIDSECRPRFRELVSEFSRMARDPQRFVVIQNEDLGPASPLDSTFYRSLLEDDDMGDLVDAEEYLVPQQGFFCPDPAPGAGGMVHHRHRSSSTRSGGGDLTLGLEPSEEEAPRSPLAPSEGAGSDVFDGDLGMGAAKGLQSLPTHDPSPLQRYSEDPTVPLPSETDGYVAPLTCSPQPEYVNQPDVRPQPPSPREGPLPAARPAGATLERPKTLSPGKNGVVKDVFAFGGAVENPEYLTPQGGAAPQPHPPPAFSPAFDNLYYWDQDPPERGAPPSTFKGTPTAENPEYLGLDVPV
Sequence of Histone deacetylase 1 (Q13547 whole entry): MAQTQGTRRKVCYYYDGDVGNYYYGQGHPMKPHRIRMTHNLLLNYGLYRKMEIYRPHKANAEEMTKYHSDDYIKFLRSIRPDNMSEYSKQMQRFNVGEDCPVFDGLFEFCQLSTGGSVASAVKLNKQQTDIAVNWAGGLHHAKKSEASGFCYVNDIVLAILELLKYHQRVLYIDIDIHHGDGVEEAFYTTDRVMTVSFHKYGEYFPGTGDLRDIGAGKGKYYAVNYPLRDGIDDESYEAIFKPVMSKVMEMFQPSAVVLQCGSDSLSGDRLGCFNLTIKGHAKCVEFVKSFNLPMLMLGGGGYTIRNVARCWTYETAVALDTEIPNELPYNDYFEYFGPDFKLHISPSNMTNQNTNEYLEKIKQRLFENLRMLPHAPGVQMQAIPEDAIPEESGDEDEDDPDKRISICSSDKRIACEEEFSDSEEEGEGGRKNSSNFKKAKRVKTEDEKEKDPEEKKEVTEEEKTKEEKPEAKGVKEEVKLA
T1 sequence (P00533 whole entry): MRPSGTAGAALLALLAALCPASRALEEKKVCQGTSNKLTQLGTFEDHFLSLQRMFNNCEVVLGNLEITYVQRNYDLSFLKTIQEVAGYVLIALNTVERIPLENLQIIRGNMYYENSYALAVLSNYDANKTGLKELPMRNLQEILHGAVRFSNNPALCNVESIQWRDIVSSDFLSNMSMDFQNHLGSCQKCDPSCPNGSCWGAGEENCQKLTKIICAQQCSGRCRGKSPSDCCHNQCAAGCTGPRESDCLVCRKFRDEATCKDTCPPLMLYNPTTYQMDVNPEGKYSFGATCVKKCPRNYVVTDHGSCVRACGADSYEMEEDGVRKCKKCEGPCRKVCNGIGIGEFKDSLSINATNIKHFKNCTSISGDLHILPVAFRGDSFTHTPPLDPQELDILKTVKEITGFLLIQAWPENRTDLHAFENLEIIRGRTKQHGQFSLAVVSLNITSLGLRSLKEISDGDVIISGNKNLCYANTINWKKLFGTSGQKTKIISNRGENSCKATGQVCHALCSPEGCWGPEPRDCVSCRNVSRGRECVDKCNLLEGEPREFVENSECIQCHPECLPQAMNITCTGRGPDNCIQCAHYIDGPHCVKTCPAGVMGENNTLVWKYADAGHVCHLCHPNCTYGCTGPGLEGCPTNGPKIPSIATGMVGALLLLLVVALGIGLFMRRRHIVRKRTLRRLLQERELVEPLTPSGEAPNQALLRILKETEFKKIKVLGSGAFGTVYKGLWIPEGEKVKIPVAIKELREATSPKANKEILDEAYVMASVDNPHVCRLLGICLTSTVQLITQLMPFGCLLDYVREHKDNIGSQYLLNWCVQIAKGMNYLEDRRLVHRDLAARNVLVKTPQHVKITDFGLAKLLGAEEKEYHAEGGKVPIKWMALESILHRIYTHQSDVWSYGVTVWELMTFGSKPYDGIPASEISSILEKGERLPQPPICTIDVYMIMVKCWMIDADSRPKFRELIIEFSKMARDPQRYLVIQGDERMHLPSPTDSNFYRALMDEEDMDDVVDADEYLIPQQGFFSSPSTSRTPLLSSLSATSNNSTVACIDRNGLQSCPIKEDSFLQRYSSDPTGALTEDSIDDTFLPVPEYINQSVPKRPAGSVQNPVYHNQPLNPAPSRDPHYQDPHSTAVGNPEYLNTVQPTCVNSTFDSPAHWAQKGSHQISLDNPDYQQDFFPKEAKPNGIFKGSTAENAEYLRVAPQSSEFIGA

- IC50 (cells [1]): 150 nM
- IC50 (cells [2]): 0.1 µM
- IC50 (cells [3]): 0.51 to 1.74 µM
- IC50 (cells [4]): 60 nM
- IC50 (cells [5]): 7.25 µM
Compound: CS(=O)(=O)CCNCc1ccc(-c2ccc3ncnc(Nc4ccc(OCc5cccc(F)c5)c(Cl)c4)c3c2)o1 [LAPATINIB]

- IC50 (cells [2]): 2.88 µM
- IC50 (cells [3]): 8.79 µM
- IC50 (Histone deacetylase 1): 5.6 nM
- IC50 [6]: 3.6 nM
- IC50 [7]: 13.6 nM
- IC50 [8]: 707 nM
Compound: O=C(CCCCCCn1cc(-c2ccc3ncnc(Nc4ccc(OCc5nccs5)c(Cl)c4)c3c2)nn1)NO

- IC50 (cells [1]): 2290 nM
Compound: O=C(CCCCCCC(=O)Nc1ccccc1)NO [VORINOSTAT]

Further lines, the compound ahead of its results:

Compound: C[C@@H]1COC(Nc2ccc3ncnc(Nc4ccc(OCc5nccs5)c(Cl)c4)c3c2)=N1 [VARLITINIB]
- IC50 [9]: 7 nM
- IC50 [10]: 2 nM

Compound: O=C(CCCCCn1cc(-c2ccc3ncnc(Nc4ccc(OCc5nccs5)c(Cl)c4)c3c2)nn1)NO
- IC50 (cells [2]): 20.6 µM
- IC50 (cells [3]): 9.96 µM
- IC50 (Histone deacetylase 1): 7.2 nM
- IC50 [6]: 6.9 nM
- IC50 [7]: 14.3 nM
- IC50 [8]: 537 nM

Compound: O=C(CCCCCCn1cc(-c2ccc3ncnc(Nc4cccc(Cl)c4F)c3c2)nn1)NO
- Activity (BT-474 [11]): 1.36%
- inhibition [12]: 100%
- IC50 (cells [1]): 490 nM
- IC50 (cells [2]): 3.88 µM
- inhibition [13]: 100%
- Activity (BT-474 [14]): 0.34%
- Activity (BT-474 [15]): 0.89%
- IC50 (cells [3]): 0.63 µM
- viability at 5 µM (BT-474 [16]): 34.8%
- viability at 1 µM (BT-474 [17]): 86.3%
- inhibition [18]: 100%
- Activity (BT-474 [19]): 14.83%
- IC50 (cells [4]): 690 nM
- Activity (BT-474 [20]): 22.02%
- inhibition [21]: Dose-dependent effect
- inhibition [22]: Dose-dependent effect
- Activity (BT-474 [23]): Dose-dependent effect
- viability at 2.5 µM (BT-474 [24]): 64.5%
- IC50 (Histone deacetylase 1): 0.72 nM
- Activity (BT-474 [25]): 8.27%
- Activity (BT-474 [26]): 19.73%
- Activity (BT-474 [27]): 5.1%
- IC50 [6]: 0.12 nM
- IC50 (cells [5]): 8.05 µM
- Activity (BT-474 [28]): 41.84%
- IC50 [7]: 3.2 nM
- inhibition (A549): Dose-dependent effect
- inhibition [29]: 100%
- IC50 [8]: 175 nM

Compound: Cc1ccc(Oc2ccc(Nc3ncnc4ccc(-c5cn(CCCCCCC(=O)NO)nn5)cc34)cc2C)cn1
- IC50 (cells [2]): 4.41 µM
- IC50 (cells [3]): 16.5 µM
- IC50 (Histone deacetylase 1): 5.2 nM
- IC50 [6]: 10 nM
- IC50 [7]: 13.8 nM
- IC50 [8]: > 1000 nM

Compound: C#Cc1cccc(Nc2ncnc3cc(OC)c(OCCCCCCC(=O)NO)cc23)c1 [CUDC-101]
- IC50 [30]: 4.2 nM
